# Measured values as given in PubChem BioAssay.
# Calls of active or inactive are those of the source.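 Rule for the calls, unless noted: active = current rise at least 3 SD above the untreated control mean in each of two repeat wells; inactive = the rest.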
# Target: Potassium voltage-gated channel subfamily KQT member 2 (Rattus norvegicus) (UniProt O88943)
# Test: rat KCNQ2 channel potentiation, selectivity assay for KCNQ1 potentiator project, KCNQ2-CHO-K1 cells (AID 493009;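 active = mean duplicate potentiation above the buffer control mean plus 5 SD of buffer wells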;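 note: assay conditions were tuned for KCNQ1 rather than KCNQ2 modulators; signal is max minus min fluorescence divided by baseline after thallium stimulus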)
# Details: FluxOR thallium flux fluorescence, at 10 µM; hits give high values, scaled: buffer 0, activator control 100
# Sequence of Potassium voltage-gated channel subfamily KQT member 2 (Rattus norvegicus) (O88943 whole entry, looked up): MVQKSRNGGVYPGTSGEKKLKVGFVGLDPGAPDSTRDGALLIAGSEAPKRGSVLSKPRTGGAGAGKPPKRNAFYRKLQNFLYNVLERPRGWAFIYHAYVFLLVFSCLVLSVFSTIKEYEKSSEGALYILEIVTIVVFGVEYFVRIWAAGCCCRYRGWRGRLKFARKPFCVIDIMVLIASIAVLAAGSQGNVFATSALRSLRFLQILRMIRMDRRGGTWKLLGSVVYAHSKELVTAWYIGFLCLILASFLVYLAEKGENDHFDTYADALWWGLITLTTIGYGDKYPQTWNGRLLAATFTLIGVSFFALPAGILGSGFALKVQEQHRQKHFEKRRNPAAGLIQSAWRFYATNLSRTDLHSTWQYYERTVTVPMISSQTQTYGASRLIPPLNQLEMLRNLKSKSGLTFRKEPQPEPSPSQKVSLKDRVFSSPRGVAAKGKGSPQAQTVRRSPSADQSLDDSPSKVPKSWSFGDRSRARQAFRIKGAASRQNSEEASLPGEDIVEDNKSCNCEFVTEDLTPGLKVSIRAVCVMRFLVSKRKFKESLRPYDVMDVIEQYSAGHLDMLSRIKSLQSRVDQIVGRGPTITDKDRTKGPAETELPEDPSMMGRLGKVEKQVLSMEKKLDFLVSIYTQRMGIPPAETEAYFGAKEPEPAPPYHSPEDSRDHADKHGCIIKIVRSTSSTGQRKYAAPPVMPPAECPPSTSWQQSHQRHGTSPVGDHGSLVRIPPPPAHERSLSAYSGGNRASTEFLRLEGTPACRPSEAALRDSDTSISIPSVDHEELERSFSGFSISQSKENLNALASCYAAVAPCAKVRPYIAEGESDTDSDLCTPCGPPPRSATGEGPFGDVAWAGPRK
Compound,outcome,potentiation
Cc1[nH]n(-c2ccccc2)c(=O)c1/C=N/N(c1ccccc1)c1ccccc1,inactive,–
COc1ccc(OC)c(NC(=O)C(=O)NNC(=O)COc2ccc(Br)cc2C)c1,–,614% (active)
O=C(COC(=O)CNC(=O)c1ccc(Cl)cc1Cl)Nc1cccc(S(=O)(=O)N2CCCC2)c1,inactive,–
COC(=O)c1c(NC(=S)Nc2ccc(F)cc2[N+](=O)[O-])sc2c1CCCCC2,–,180% (active)
CCn1c(CSc2nc3ccccc3n2C)nc2ccccc21,inactive,–
CCOC(=O)c1nnn(CC(=O)Nc2cc(Cl)ccc2C)c1C(=O)OCC,inactive,–
CCC(C)c1ccccc1NC(=S)NC(=O)c1ccco1 (stereo not given),–,431% (active)
CCOC(=O)c1sc2nc(C)nc(SCC(=O)N(C)C3CCS(=O)(=O)C3)c2c1C (stereo not given),–,142% (active)
CCOc1ccc2nc(Nc3nc4ccc(NC(C)=O)cc4s3)sc2c1,inactive,–
CCOC(=O)c1sc(NN=C(C(=O)OC)C(=O)OC)c(C(=O)OCC)c1C,–,208% (active)
Cc1cc(C(=O)NN)n[nH]1,inactive,–
Cc1ccc(OCCCC(=O)NCc2ccco2)c(C)c1,inactive,–
Cc1ccc(-c2c(=O)n(O)c3ccccc3[n+]2[O-])cc1,–,184% (active)
COc1ccc(-c2csc(N(CCCN(C)C)C(=O)c3ccccc3Cl)n2)cc1,inactive,–
Cc1cc(C)cc(OCC(O)Cn2nc(C)cc2C)c1 (stereo not given),inactive,–
CC(C)(C)NCC(O)COc1ccccc1C(C)(C)C (stereo not given),inactive,–
CC/C(=N\NC(=S)Nc1cccc(C)c1)c1ccccc1,–,216% (active)
COc1ccc(NC(=O)CC2C(=O)N(c3ccc(Cl)cc3)C(=S)N2NC(=O)c2cccc(F)c2)cc1 (stereo not given),inactive,–
CCOC(=O)c1c(NC(=S)NC)sc2c1CC(C)(C)SC2,–,444% (active)
CCOC(=O)Cc1cc(=O)n2[nH]c(C)c(-c3ccc(Cl)cc3)c2n1,inactive,–

Compound,outcome,potentiation
O=C(COc1ccccc1)NC(=S)N1CCc2ccccc21,inactive,–
Cn1ncc2c(O/N=C(\N)c3ccc(C(F)(F)F)cc3)ncnc21,inactive,–
O=c1c2cc(Br)ccc2nc(-c2ccc([N+](=O)[O-])cc2)n1O,–,410% (active)
COc1ccc(-c2csc(NC(=S)NC(=O)c3cccs3)n2)cc1OC,–,216% (active)
CC(c1ccccc1C(O)(c1ccccc1)c1ccccc1)N(C)C (stereo not given),inactive,–
CC(C)(C)c1cc(-c2csc(Nc3ccccc3)[n+]2Cc2ccc(C(=O)O)cc2)cc(C(C)(C)C)c1O,–,198% (active)
Cc1ccc(CN2CCN(/N=C/C(Br)=C\c3ccccc3)CC2)cc1,inactive,–
CCCS(=O)(=O)c1c(S(=O)(=O)CCC)c2ccc(C(N)=O)cn2c1C(=O)c1ccccc1,inactive,–
C=C(C)CNC(=S)Nc1nc2c(cc1C(=O)OCC)CCCC2,inactive,–
COc1cc(C2C(C#N)=C(N)Oc3cc(O)ccc32)cc2c1OCO2 (stereo not given),inactive,–
C=CCn1c(O)c(N=NC(=S)Nc2ccccc2C)c2cc(S(=O)(=O)N3CCOCC3)ccc21,–,226% (active)
CC(=O)c1c(N2CCOCC2)[nH]c(-c2ccccc2)nc1=S,–,204% (active)
Cc1nc(SCC(=O)NCC2CCCO2)c2c3c(sc2n1)CCCC3 (stereo not given),–,197% (active)
CN1CCN(CC/C=C2/c3ccccc3Sc3ccc(S(=O)(=O)N(C)C)cc32)CC1,inactive,–
COc1ccc(CN(C)CC(=O)Nc2ccc(Cl)cc2C(F)(F)F)c(OC)c1,inactive,–
CCCn1c(=S)[nH]c2ccc(C(F)(F)F)cc21,inactive,–
COC(=O)c1ccc(COC(=O)c2ccccn2)cc1,–,157% (active)
O=C(NC1CCCC1)C(c1cccnc1)N(C(=O)c1csnn1)C1CC1 (stereo not given),inactive,–
COc1ccc(CCNC(=O)c2ccc(N(C)S(=O)(=O)c3ccc(C)cc3)cc2)cc1OC,inactive,–
O=C(N/N=C/c1ccc(Sc2ccccn2)o1)c1cc2ccccc2cc1O,–,277% (active)

# Target: Potassium voltage-gated channel subfamily KQT member 1 (Homo sapiens) (UniProt P51787)
# Sequence (P51787 whole entry, looked up): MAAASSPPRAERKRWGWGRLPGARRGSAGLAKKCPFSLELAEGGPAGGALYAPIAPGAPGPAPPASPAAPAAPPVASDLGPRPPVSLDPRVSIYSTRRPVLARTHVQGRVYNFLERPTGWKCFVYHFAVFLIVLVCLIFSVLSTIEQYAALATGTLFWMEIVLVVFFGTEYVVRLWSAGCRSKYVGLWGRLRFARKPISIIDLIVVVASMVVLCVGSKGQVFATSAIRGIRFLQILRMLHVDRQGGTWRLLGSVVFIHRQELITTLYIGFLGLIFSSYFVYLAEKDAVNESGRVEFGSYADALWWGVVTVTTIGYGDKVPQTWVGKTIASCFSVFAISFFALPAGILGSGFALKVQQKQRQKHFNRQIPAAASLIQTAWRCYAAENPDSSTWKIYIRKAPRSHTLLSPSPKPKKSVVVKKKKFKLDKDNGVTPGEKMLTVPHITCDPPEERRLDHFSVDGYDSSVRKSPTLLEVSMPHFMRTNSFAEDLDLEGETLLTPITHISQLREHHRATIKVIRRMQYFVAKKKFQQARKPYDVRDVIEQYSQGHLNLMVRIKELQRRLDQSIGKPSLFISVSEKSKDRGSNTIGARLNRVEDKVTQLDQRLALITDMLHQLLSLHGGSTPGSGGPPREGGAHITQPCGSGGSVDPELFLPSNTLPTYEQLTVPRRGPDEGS
# Test: KCNQ1 channel current potentiators, confirmation, orthogonal assay for KCNQ1 potentiator project, IonWorks patch clamp, KCNQ1-CHO cells (AID 493184)
# Details: automated patch clamp current, at 10 µM; hits give high values
# In short: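 Material: KCNQ1-expressing CHO cells; doses: 10 µM final, single point; probe or stimulus: voltage step from -90 mV holding to +40 mV, 2,000 ms; signal: automated voltage clamp, amphotericin B perforated patch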
row,Compound,outcome
1,Cc1[nH]n(-c2ccccc2)c(=O)c1/C=N/N(c1ccccc1)c1ccccc1,inactive
2,COc1ccc(OC)c(NC(=O)C(=O)NNC(=O)COc2ccc(Br)cc2C)c1,inactive
3,O=C(COC(=O)CNC(=O)c1ccc(Cl)cc1Cl)Nc1cccc(S(=O)(=O)N2CCCC2)c1,inactive
4,COC(=O)c1c(NC(=S)Nc2ccc(F)cc2[N+](=O)[O-])sc2c1CCCCC2,inactive
5,CCn1c(CSc2nc3ccccc3n2C)nc2ccccc21,inactive
6,CCOC(=O)c1nnn(CC(=O)Nc2cc(Cl)ccc2C)c1C(=O)OCC,inactive
7,CCC(C)c1ccccc1NC(=S)NC(=O)c1ccco1 (stereo not given),inactive
8,CCOC(=O)c1sc2nc(C)nc(SCC(=O)N(C)C3CCS(=O)(=O)C3)c2c1C (stereo not given),inactive
9,CCOc1ccc2nc(Nc3nc4ccc(NC(C)=O)cc4s3)sc2c1,inactive
10,CCOC(=O)c1sc(NN=C(C(=O)OC)C(=O)OC)c(C(=O)OCC)c1C,inactive
11,Cc1cc(C(=O)NN)n[nH]1,inactive
12,Cc1ccc(OCCCC(=O)NCc2ccco2)c(C)c1,inactive
13,Cc1ccc(-c2c(=O)n(O)c3ccccc3[n+]2[O-])cc1,inactive
14,COc1ccc(-c2csc(N(CCCN(C)C)C(=O)c3ccccc3Cl)n2)cc1,inactive
15,Cc1cc(C)cc(OCC(O)Cn2nc(C)cc2C)c1 (stereo not given),inactive
16,CC(C)(C)NCC(O)COc1ccccc1C(C)(C)C (stereo not given),inactive
17,CC/C(=N\NC(=S)Nc1cccc(C)c1)c1ccccc1,inactive
18,COc1ccc(NC(=O)CC2C(=O)N(c3ccc(Cl)cc3)C(=S)N2NC(=O)c2cccc(F)c2)cc1 (stereo not given),inactive
19,CCOC(=O)c1c(NC(=S)NC)sc2c1CC(C)(C)SC2,inactive
20,CCOC(=O)Cc1cc(=O)n2[nH]c(C)c(-c3ccc(Cl)cc3)c2n1,inactive

row,Compound,outcome
1,O=C(COc1ccccc1)NC(=S)N1CCc2ccccc21,inactive
2,Cn1ncc2c(O/N=C(\N)c3ccc(C(F)(F)F)cc3)ncnc21,inactive
3,O=c1c2cc(Br)ccc2nc(-c2ccc([N+](=O)[O-])cc2)n1O,inactive
4,COc1ccc(-c2csc(NC(=S)NC(=O)c3cccs3)n2)cc1OC,inactive
5,CC(c1ccccc1C(O)(c1ccccc1)c1ccccc1)N(C)C (stereo not given),inactive
6,CC(C)(C)c1cc(-c2csc(Nc3ccccc3)[n+]2Cc2ccc(C(=O)O)cc2)cc(C(C)(C)C)c1O,inactive
7,Cc1ccc(CN2CCN(/N=C/C(Br)=C\c3ccccc3)CC2)cc1,inactive
8,CCCS(=O)(=O)c1c(S(=O)(=O)CCC)c2ccc(C(N)=O)cn2c1C(=O)c1ccccc1,inactive
9,C=C(C)CNC(=S)Nc1nc2c(cc1C(=O)OCC)CCCC2,inactive
10,COc1cc(C2C(C#N)=C(N)Oc3cc(O)ccc32)cc2c1OCO2 (stereo not given),inactive
11,C=CCn1c(O)c(N=NC(=S)Nc2ccccc2C)c2cc(S(=O)(=O)N3CCOCC3)ccc21,inactive
12,CC(=O)c1c(N2CCOCC2)[nH]c(-c2ccccc2)nc1=S,inactive
13,Cc1nc(SCC(=O)NCC2CCCO2)c2c3c(sc2n1)CCCC3 (stereo not given),inactive
14,CN1CCN(CC/C=C2/c3ccccc3Sc3ccc(S(=O)(=O)N(C)C)cc32)CC1,inactive
15,COc1ccc(CN(C)CC(=O)Nc2ccc(Cl)cc2C(F)(F)F)c(OC)c1,inactive
16,CCCn1c(=S)[nH]c2ccc(C(F)(F)F)cc21,inactive
17,COC(=O)c1ccc(COC(=O)c2ccccn2)cc1,inactive
18,O=C(NC1CCCC1)C(c1cccnc1)N(C(=O)c1csnn1)C1CC1 (stereo not given),inactive
19,COc1ccc(CCNC(=O)c2ccc(N(C)S(=O)(=O)c3ccc(C)cc3)cc2)cc1OC,inactive
20,O=C(N/N=C/c1ccc(Sc2ccccn2)o1)c1cc2ccccc2cc1O,inactive
